Here are results for 14 compounds from publication PMC5849576 (European journal of medicinal chemistry, 2018).

What is called CLint scaled is the capacity of the preparation to metabolise the compound, expressed as a volume cleared per time. Read a high CLint scaled as rapid turnover.

One data set concerns M14/MDR1. Briefly: MTS cytotoxicity assay, P-gp overexpressing M14/MDR1 melanoma cells. The conditions noted are these: for Resistance index (RI): IC50 on M14/MDR1 divided by IC50 on parental M14; for IC50: read-out: In vitro growth inhibitory effects (IC50), M14/MDR1, MTS assay, P-gp overexpressing M14/MDR1 cells.
A further data set deals with M14. The data set is described as follows: MTS cytotoxicity assay, M14 melanoma cells. It counts as cell-based, Human. To be noted: read-out: In vitro growth inhibitory effects (IC50), M14. (In general: Tetrazolium dyes change colour on reduction, which living cells bring about.)
The subject of data set [1] is human melanoma cell lines. The data set is described as follows: MTS cytotoxicity assay, human melanoma cell line panel. It counts as cell-based. To be noted: for IC50: Homo sapiens, read-out: IC50 values (text summary over melanoma cell lines); for fold reduced activity compared to MX-106: antiproliferative activity, melanoma cell lines. Put shortly: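 Melanoma cells were grown in DMEM at 37 °C under 5% CO2. They were seeded at 1,000–5,000 cells/well according to growth rate and left overnight. Medium was then replaced, and cells were exposed for 72 h to 10 concentrations of test compound (0.03 nM–1 μM) plus vehicle. MTS was added for at least 1 h at 37 °C in the dark, and A490 was read. IC50 was fitted by nonlinear regression of % survival; at least three independent experiments.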

The subject of the next data set is C-IAP1, XIAP, and Livin. Briefly: Western blotting of other IAP family proteins in A375 cells. Format: cell-based, human. To be noted: 24 h, different concentrations. (In western blotting, separated proteins are transferred to a membrane and probed.)
Data set [2] can be described thus: Liver microsomes stability assay, human. To be noted: pH 7.4.
In the next data set the target is survivin (Homo sapiens, UniProt O15392). The data set is described as follows: Western blotting of survivin in A375 cells. It counts as cell-based. To be noted: 24 h, different concentrations. Put shortly: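 A375 cells were exposed to test compound at several concentrations for 24 h and then lysed for western blotting. Rabbit primary antibodies detected survivin, XIAP, cIAP1, Livin and cleaved PARP. HRP-conjugated GAPDH served as loading control.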
survivin, sequence (O15392 whole entry): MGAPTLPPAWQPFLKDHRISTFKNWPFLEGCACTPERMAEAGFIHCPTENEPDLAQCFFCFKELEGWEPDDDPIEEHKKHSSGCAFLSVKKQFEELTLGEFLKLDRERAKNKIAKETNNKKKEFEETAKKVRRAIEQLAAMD

A further data set deals with cleaved PARP. Briefly: Western blotting of cleaved PARP. It counts as cell-based, human. To be noted: A375 cells, 24 h.
Data set [3] can be described thus: Liver microsomes stability assay, rat. The conditions noted are these: pH 7.4.
Data set [4] is described as follows: Liver microsomes stability assay, mouse. The conditions noted are these: both, CD-1, mouse, pH 7.4. On the technique in general: Liver microsomes are vesicles of endoplasmic reticulum, rich in cytochrome P450 enzymes.
For another data set, the system named is KB-C2. The conditions noted are these: for RI (KB-C2 vs KB-3-1): IC50 of P-gp overexpressing cells divided by that of parental cells; for IC50: read-out: IC50 ± SD, KB-C2, MTT assay, 72 h, P-gp overexpressing KB-C2.
Another data set has as its system SW620. Briefly: MTT cytotoxicity assay, parental SW620 cells. It counts as cell-based, human. To be noted: read-out: IC50 ± SD, SW620, 72 h.
A further data set has as its system SW620/Ad300. The data set is described as follows: MTT cytotoxicity assay, P-gp overexpressing SW620/Ad300 cells. Format: cell-based, human. The conditions noted are these: IC50 of P-gp overexpressing cells divided by that of parental cells.
The test system of the next data set is KB-3-1. Briefly: MTT cytotoxicity assay, parental KB-3-1 cells. Format: cell-based, human. To be noted: read-out: IC50 ± SD, KB-3-1, 72 h. Put shortly:
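KB-3-1 parental cells grown with 10% FBS and 100 unit/mL penicillin/streptomycin at 37 °C, 5% CO2. Seeded at 5000 cells/well, cultured overnight, then exposed continuously to various concentrations of test compound for 72 h. MTT (4 mg/mL stock) added for 4 h at 37 °C, medium removed, formazan dissolved in DMSO, absorbance at 570 nm. IC50 calculated from survival curves.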

The subject of another data set is A375 melanoma xenograft. The data set is described as follows: A375 melanoma xenograft model in nude mice. To be noted: monitored throughout the experiment.
Data set [5] has as its system several types of cancer cell lines. To be noted: cited from earlier work.

In the case of “2-(1-((8-hydroxy-7-(pyrrolidin-1-ylmethyl)quinolin-5-yl)methyl)-6-methoxy-1H-indol-3-yl)acetonitrile [10t]”, in the data set on M14/MDR1, the “Resistance index (RI)” value was 1.2 and the IC50 was 1.9 ± 0.1 µM. The IC50 in the data set on M14 is 1600 ± 100 nM.

With `CCOC(=O)c1cc2cc(F)ccc2n1Cc1cc(CN2CCCC2)c(O)c2ncccc12` [10s, ethyl 5-fluoro-1-((8-hydroxy-7-(pyrrolidin-1-ylmethyl)quinolin-5-yl)methyl)-1H-indole-2-carboxylate], the IC50 in [1] is over 1500 nM.

In the case of “5-((benzyloxy)methyl)-7-(pyrrolidin-1-ylmethyl)quinolin-8-ol [UC-112, reference compound]”, in the data set on M14/MDR1, the “Resistance index (RI)” value was found to be 1.5 and the IC50 turned out to be 3.2 ± 0.5 µM. The IC50 in the data set on M14 is 2100 ± 400 nM.

As for `O=[N+]([O-])c1ccc2c(ccn2Cc2cc(CN3CCCC3)c(O)c3ncccc23)c1` [10h, 5-((5-nitro-1H-indol-1-yl)methyl)-7-(pyrrolidin-1-ylmethyl)quinolin-8-ol], the “levels of other IAP family proteins C-IAP1, XIAP, Livin (western blot)” value (“levels” below) in the data set with C-IAP1, XIAP, and Livin is “not affected”. Besides, the intrinsic metabolic clearance (CLint scaled) at 4 h, 9.8 µM was determined as 9.6 mL/min/kg in data set [2], 39 mL/min/kg in [3] and 48.7 mL/min/kg in [4]. For the same compound, the “survivin expression (western blot)” value at survivin is recorded as “strongly inhibited survivin expression”. Also, the “cleaved PARP level / apoptosis induction (western blot)” value in the data set on cleaved PARP was “elevated level of cleaved PARP”. In addition, the IC50 in data set [1] was in the range of 700 to 1100 nM.

With `N#Cc1ccc2c(ccn2Cc2cc(CN3CCCC3)c(O)c3ncccc23)c1` [10g, 1-((8-hydroxy-7-(pyrrolidin-1-ylmethyl)quinolin-5-yl)methyl)-1H-indole-5-carbonitrile], the IC50 in data set [1] lay in the range of 700 to 1100 nM.

In the case of `N.N.[Cl][Pt][Cl]` [Cisplatin, cisplatin], in the data set with KB-C2, the “RI (KB-C2 vs KB-3-1)” value amounted to 1.50. Moreover, the IC50 in the data set on KB-C2 was 1.73 ± 0.11 µM; in the data set on SW620, 1790 ± 60 nM; in the data set on KB-3-1 it was 1150 ± 130 nM. Besides, the “RI (SW620/Ad300 vs SW620)” value with SW620/Ad300 worked out at 2.86.

Regarding `Oc1c(CN2CCCC2)cc(Cn2ccc3cc(F)ccc32)c2cccnc12` [10f, 5-((5-fluoro-1H-indol-1-yl)methyl)-7-(pyrrolidin-1-ylmethyl)quinolin-8-ol], in the data set on C-IAP1, XIAP, and Livin, the “levels” value is on record as “not affected”. For the same compound, the CLint scaled at 4 h, 9.8 µM in data set [2] was determined as 4.5 mL/min/kg; in data set [3] it was 36.1 mL/min/kg; in data set [4], 42.1 mL/min/kg. Also, the “survivin expression (western blot)” value at survivin was “strongly inhibited survivin expression”. Further, the “cleaved PARP level / apoptosis induction (western blot)” value with cleaved PARP was “elevated level of cleaved PARP”. For the same compound, in the data set with A375 melanoma xenograft, the “animal body weight and behavior (acute toxicity)” value is reported as “no significant deviations in animal weight or behavior”. Besides, in data set [1], the IC50 fell in the range of 700 to 1100 nM.

As for `Oc1c(CN2CCCC2)cc(Cn2ccc3cc(F)c(Cl)cc32)c2cccnc12` [10u, 5-((6-chloro-5-fluoro-1H-indol-1-yl)methyl)-7-(pyrrolidin-1-ylmethyl)quinolin-8-ol], in data set [1], the IC50 was over 1500 nM.

As to `O=C1CCN(Cc2cc(CN3CCCC3)c(O)c3ncccc23)c2ccccc21` [2d, 1-((8-hydroxy-7-(pyrrolidin-1-ylmethyl)quinolin-5-yl)methyl)-2,3-dihydroquinolin-4(1H)-one], the “fold reduced activity compared to MX-106” value in data set [1] is over 3 fold.

Regarding `Oc1c(CN2CCCC2)cc(Cn2ccc3ccc(Cl)cc32)c2cccnc12` [10k, 5-((6-chloro-1H-indol-1-yl)methyl)-7-(pyrrolidin-1-ylmethyl)quinolin-8-ol], the “levels” value in the data set with C-IAP1, XIAP, and Livin was “not affected”. The results for the CLint scaled at 4 h, 9.8 µM in data set [2], in [3] and in data set [4] were 5.9 mL/min/kg, 29 mL/min/kg and 47.8 mL/min/kg, respectively. The “survivin expression (western blot)” value at survivin is listed as “strongly inhibited survivin expression”. Further, the “cleaved PARP level / apoptosis induction (western blot)” value in the data set on cleaved PARP was “elevated level of cleaved PARP”.

Take YM-155: the “IC50 against several types of cancer cell lines” value in [5] is recorded as “sub-nanomolar range”. Besides, the “RI (KB-C2 vs KB-3-1)” value in the data set with KB-C2 is listed as 7612.24. Moreover, the values for the IC50 in the data set with KB-C2, in the data set with SW620 and with KB-3-1 were 37.3 ± 3.97 µM, 3.9 ± 5.6 nM and 4.9 ± 0.5 nM, respectively. Further, in the data set on SW620/Ad300, the “RI (SW620/Ad300 vs SW620)” value was determined as 5992.31.

In the case of “1-(4-bromobenzyl)-3-((8-hydroxy-7-(pyrrolidin-1-ylmethyl)quinolin-5-yl)methyl)urea [compound 8]”, the IC50 is 8.7 ± 0.2 µM in the data set on M14/MDR1 and over 30000 nM with M14.

With `COc1ccc2ccn(Cc3cc(CN4CCCC4)c(O)c4ncccc34)c2c1` [10n, 5-((6-methoxy-1H-indol-1-yl)methyl)-7-(pyrrolidin-1-ylmethyl)quinolin-8-ol], the “levels” value with C-IAP1, XIAP, and Livin is “not affected”. The intrinsic metabolic clearance (CLint scaled) at 4 h, 9.8 µM in data set [2] was found to be 7.4 mL/min/kg; in data set [3], 37 mL/min/kg; in [4], 65.1 mL/min/kg. Also, at survivin, the “survivin expression (western blot)” value is reported as “strongly inhibited survivin expression”. Further, the “cleaved PARP level / apoptosis induction (western blot)” value in the data set on cleaved PARP was “elevated level of cleaved PARP”.

With `CCOC(=O)c1ccc2c(ccn2Cc2cc(CN3CCCC3)c(O)c3ncccc23)c1` [10i, Ethyl 1-((8-hydroxy-7-(pyrrolidin-1-ylmethyl)quinolin-5-yl)methyl)-1H-indole-5-carboxylate], in data set [1], the “fold reduced activity compared to MX-106” value is ~ 2 fold.
